High-throughput results deposited in PubChem BioAssay by The Scripps Research Institute Molecular Screening Center.
A selection: hits, their analogues and other compounds. The true share with any hit is near 3.9%.
OX1R antag-1 – OX1R (HCRTR1) antagonists, primary screen, fluorescence, CHO/OX1R cells, Fluo-8 calcium, orexin A; AID 434989, 2010; Orexin/Hypocretin receptor type 1 (Homo sapiens), O43613; inhibition, % at 5 µM; Fluo-8 calcium fluorescence; 0.43% of 330,000 active;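 active = inhibition above its plate's threshold, mean inhibition of all tested compounds on the plate plus 3 SD, cut at about 37% in these data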
Target sequence (O43613 whole entry, looked up): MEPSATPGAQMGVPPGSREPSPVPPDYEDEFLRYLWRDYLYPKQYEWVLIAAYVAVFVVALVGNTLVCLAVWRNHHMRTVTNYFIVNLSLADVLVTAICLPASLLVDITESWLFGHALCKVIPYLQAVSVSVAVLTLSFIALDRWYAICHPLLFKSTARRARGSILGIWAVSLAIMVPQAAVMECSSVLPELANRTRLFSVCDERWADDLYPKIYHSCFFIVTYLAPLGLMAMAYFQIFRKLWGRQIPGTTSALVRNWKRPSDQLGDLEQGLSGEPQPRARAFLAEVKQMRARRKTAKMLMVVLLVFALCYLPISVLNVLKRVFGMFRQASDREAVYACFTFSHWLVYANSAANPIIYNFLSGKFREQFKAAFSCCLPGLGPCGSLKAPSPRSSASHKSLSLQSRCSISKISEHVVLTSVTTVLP
CHO parental Ca – ATP-evoked calcium signal inhibitors, parental CHO, primary screen, counter-screen for OX1R antagonist project, cell-based, fluorescence, Fluo-8 calcium dye; parental CHO-K1, ATP-induced calcium, Fluo-8 fluorescence; inhibition, % at 5.6 µM; 0.63% of 330,000 active;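 active = inhibition above that plate's mean sample inhibition plus 3 SD, cut at about 26% in these data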
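Assay system: untransfected parental CHO cell line. Also added: ATP agonist challenge. Dosing: one dose, 5.6 µM nominal. Measured by: Fluo-8 fluorescence. Read-out: % inhibition. Benchmarks: ATP wells versus no-ATP DMSO wells. Repeats: no replicates.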
TAAR1 antag – human TAAR1 antagonists, primary screen, Fluo-8 calcium fluorescence, CHO RD-HGA16 cells; Trace amine-associated receptor 1 (Homo sapiens), Q96RJ0; antagonist; inhibition, % at 3 µM; 1.5% of 360,000 active; AID 624466, 2012;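 active = inhibition above a per-plate cutoff, the mean inhibition of test compounds on that plate plus 3 SD, cut at about 49% in these data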
Target sequence (Q96RJ0 whole entry, looked up): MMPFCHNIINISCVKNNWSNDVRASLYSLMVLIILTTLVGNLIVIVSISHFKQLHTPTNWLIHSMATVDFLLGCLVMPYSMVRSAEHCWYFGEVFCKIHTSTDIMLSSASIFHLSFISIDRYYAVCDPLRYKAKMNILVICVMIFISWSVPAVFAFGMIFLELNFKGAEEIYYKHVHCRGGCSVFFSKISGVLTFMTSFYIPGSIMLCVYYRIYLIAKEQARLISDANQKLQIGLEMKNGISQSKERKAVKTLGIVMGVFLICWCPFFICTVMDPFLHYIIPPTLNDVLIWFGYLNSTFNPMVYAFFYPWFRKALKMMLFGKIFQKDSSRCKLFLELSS
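Assay system: CHO-derived RD-HGA16 cells stably expressing human TAAR1 plus Gα16. Timing: 140 s kinetic read after compound, 140 s after agonist. Technique: kinetic Fluo-8 calcium fluorescence measurement. Measure: % inhibition of agonist calcium response.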
TAAR1 ag – human TAAR1 agonists, primary screen, Fluo-8 calcium fluorescence, CHO RD-HGA16 cells. 0.99% of 360,000 active. vehicle wells 0%, saturating PEA agonist 100%. activation, % at 3 µM. Trace amine-associated receptor 1 (Homo sapiens), Q96RJ0;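 active = activation above the mean activation of all test compounds in the run plus 3 SD, cut at about 38% in these data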
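Test system: RD-HGA16 (CHO) cells co-expressing Gα16 and hTAAR1 | Doses: Single dose, 3 µM | Schedule: 17-24 h seeding, 75 min 37 °C dye, 30 min RT | Evaluation: % activation from peak over basal fluorescence ratio, DMSO-to-PEA scaled | Technique: Kinetic Fluo-8 calcium fluorescence | Benchmarks: Low control DMSO, high control PEA (EC100)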
OX1R antag-2 – antagonists of human orexin 1 receptor (OX1R) | AID 485270, 2010 | 1.8% of 330,000 active | OX1R-expressing cells, FRET antagonist read-out | inhibition, % at 6.6 µM | Orexin/Hypocretin receptor type 1 (Homo sapiens), O43613; in the data active = inhibition mostly above about 38%, no sharp cut-off; inactive = mostly below about 40%
Each line names hits and unclear results; the compound was inactive in the other large screens.

O=C1N=C(N2CCCCC2)S/C1=C\c1ccncc1	OX1R antag-2 45
CC1(C)C(=O)C=C(N2CCCCC2)c2ccccc21	none (no result: OX1R antag-1, CHO parental Ca, OX1R antag-2)
CN(C)C(=O)COC(=O)/C=C/c1ccccc1[N+](=O)[O-]	OX1R antag-2 39.4
O=C(CSc1nc(-c2cccs2)cc(C(F)(F)F)n1)NCc1ccco1	none
Cc1ccc(-n2c(C)cc(C(=O)CSc3nncs3)c2C)cc1	OX1R antag-1 92.3, OX1R antag-2 56.6
O=C(NN=C1c2ccccc2-c2ccccc21)c1ccccc1Br	OX1R antag-2 49
CCCN(CC(=O)Nc1ccccc1OC)C(=O)c1ccc(S(=O)(=O)Nc2ccccc2)cc1	OX1R antag-2 70.3
COCCN(C(=O)CSc1nnc(-c2ccc(C)c(C)c2)o1)c1c(N)n(CC(C)C)c(=O)[nH]c1=O	none
Cc1ccc2c(=O)n3c(nc2c1)C(C)NC(=O)c1cccnc1-3 (centres undefined)	none (no result: OX1R antag-1, CHO parental Ca, OX1R antag-2)
N=c1c(C(=O)NC2CCCC2)cc2c(=O)n3ccccc3nc2n1Cc1ccccc1	none
CCOC(=O)C1=C(COC(=O)/C=C/c2ccc(OC)c(OC)c2)NC(=O)NC1C (centres undefined)	none
O=C(Nc1nc(-c2ccccc2)cs1)c1ccc(N2CCOCC2)c([N+](=O)[O-])c1	CHO parental Ca 41, OX1R antag-2 80 (no result: TAAR1 antag, TAAR1 ag)
Cc1ccc(N(CC(O)CN2CCOCC2)S(=O)(=O)c2ccc([N+](=O)[O-])cc2)cc1 (centres undefined)	OX1R antag-2 38
O=C(O)Cc1ccc(N2N=C(c3ccccc3)CC2=O)cc1	none (no result: OX1R antag-1, CHO parental Ca, OX1R antag-2)
CCc1noc(C)c1C(=O)Nc1nc(-c2cccs2)cs1	OX1R antag-2 51.2
C=CCCC(=O)N1C[C@@H](CO)[C@@H](NC)C[C@H]1c1ccccc1Br	none (no result: OX1R antag-1, CHO parental Ca, OX1R antag-2)
CC1CCCC(NC(=O)C2CCCN2S(=O)(=O)c2cccc3nsnc23)C1C (centres undefined)	OX1R antag-2 70.6
Cc1ccc(S(=O)(=O)NCC2CCC(C(=O)NCc3ccc4c(c3)OCO4)CC2)cc1 (centres undefined)	none
C[C@H]1CN([C@@H](C)CO)C(=O)CCCn2cc(nn2)CO[C@@H]1CN(C)C(=O)Oc1ccccc1	none (no result: OX1R antag-1, CHO parental Ca, OX1R antag-2)
COC(=O)C1=C(O)/C(=C/c2cccc(OC)c2O)N=C1C	OX1R antag-2 62.9
O=C(COc1cccc(Cl)c1)Nc1nc(-c2ccc(S(=O)(=O)N3CCOCC3)cc2)cs1	none (no result: OX1R antag-1, CHO parental Ca, OX1R antag-2)
Nc1ncnc2c1ncn2[C@@H]1O[C@H](C(=O)N[C@@H](CCc2ccccc2)C(=O)N2CCN(C(=O)N3CCOCC3)CC2)[C@@H](O)[C@H]1O	none (no result: OX1R antag-1, CHO parental Ca, OX1R antag-2)
COc1ccc(C2=CCCCCC2)cc1OC	none (no result: OX1R antag-1, CHO parental Ca, OX1R antag-2)
CC1(C)CC(NCCN2CCN(C3=CC(=C(C#N)C#N)CC(C)(C)C3)CC2)=CC(=C(C#N)C#N)C1	none
CCc1nnc(N/N=C/c2ccc(N3CCC(C)CC3)c([N+](=O)[O-])c2)n1N	OX1R antag-2 59.9
CC(C)Cn1c(N)c(C(=O)COC(=O)c2cc3ccccc3cc2O)c(=O)n(C)c1=O	none
COc1ccc(OC)c2[nH]c(=O)c(CCNC(=O)c3cc4ccccc4o3)cc12	none
CC1=CCC(/C=N\Nc2nnc3c(n2)[nH]c2ccccc23)CC1 (centres undefined)	OX1R antag-2 55.4 (no result: TAAR1 antag, TAAR1 ag)
CN(C=[N+](C)C)c1cccc2c1C(=O)c1ccccc1C2=O	OX1R antag-2 75
O=C(CCSc1nnc(-c2ccco2)o1)Nc1ccc(Cl)cc1	TAAR1 ag 41
COc1cc2c(cc1OC)C(C1(O)CCCCC1)NCC2 (centres undefined)	none (no result: OX1R antag-1, CHO parental Ca, OX1R antag-2)
CCCCNc1c(-c2ccc(SC(C)CC)cc2)nc2ccccn12 (centres undefined)	OX1R antag-1 56.4, CHO parental Ca 86.8, TAAR1 antag 96.4
Cc1ccc(Oc2ccc(OCC(=O)Nc3ccncc3)cc2)cc1	OX1R antag-1 50, CHO parental Ca 58
COc1ccc(-c2cc(C(=O)NCc3ccco3)c3ccccc3n2)cc1OC	none
O=C(COC(=O)c1ccc(Cl)c(S(=O)(=O)N2CCCCCC2)c1)Nc1ccccc1	TAAR1 antag 53.3
CC(NC(=S)Nc1ccc(OC(F)F)c(Cl)c1)C(C)(C)C (centres undefined)	OX1R antag-1 38, CHO parental Ca 34
COc1ccc2sc(N(CCCN(C)C)C(=O)c3ccc(S(=O)(=O)N4CCc5ccccc5C4)cc3)nc2c1	TAAR1 ag 40
Cc1cccn2c(=O)c3cc(C(=O)NCc4cccnc4)c(=N)n(CC4CCCO4)c3nc12 (centres undefined)	OX1R antag-2 70
COc1ccc([C@@H]2CC=C(C(=O)O)[C@H](c3ccc(C)cc3)N2S(=O)(=O)c2ccccc2C)cc1	OX1R antag-2 50
CC1CC(C)CN(c2ccc([N+](=O)[O-])cc2-c2nn[nH]n2)C1 (centres undefined)	none
Clc1ccc(Cn2ncc3c(N4CCN(c5ccccc5)CC4)ncnc32)cc1	TAAR1 antag 57 (no result: OX1R antag-1, CHO parental Ca, OX1R antag-2)
C=CCN1N=C(c2ccc(NC(=O)c3ccccc3)cc2)CSC1=O	CHO parental Ca 47
Cc1cc(C)cc(NC(=O)Cn2ncn3c(cc4ccccc43)c2=O)c1	TAAR1 ag 39.3
CCc1nc(N)nc(N)c1-c1ccc(N(C)Cc2ccccc2)c([N+](=O)[O-])c1	TAAR1 antag 76, TAAR1 ag 39 (no result: OX1R antag-1, CHO parental Ca, OX1R antag-2)
CS(=O)(=O)c1ncc(Cl)c(C(=O)Nc2ccc(OC(F)F)cc2)n1	OX1R antag-2 53 (no result: TAAR1 antag, TAAR1 ag)
CN1CCN(Cn2cc(/C=C/C(=O)c3ccccc3)c3ccccc32)CC1	OX1R antag-2 40 (no result: TAAR1 antag, TAAR1 ag)
O=C(CCSc1nnc(-c2ccco2)o1)Nc1ccccc1	none
Cc1cc(Oc2cccnc2)ccc1NC(=O)CCc1c[nH]c2ccccc12	none (no result: OX1R antag-1, CHO parental Ca, OX1R antag-2)
NC(=S)N/N=C1/CCSc2ccc3ccccc3c21	none
Cc1cc(N2CCOCC2)nc(NCc2ccccc2)n1	TAAR1 ag 49.2
COc1cccc(NC(=O)c2cc(-c3cccnc3)nc3c(Cl)cccc23)c1	TAAR1 antag 56.7
O=C(Nc1cc(Sc2ccccn2)cc([N+](=O)[O-])c1)c1cccc(Cl)c1	none
CCN=C(Nc1ccc2c(c1)OCO2)SC1CC(=O)N(c2ccccc2F)C1=O (centres undefined)	none
O=C(C[n+]1ccc(/C=N/O)cc1)N(Cc1ccccc1)Cc1ccccc1	OX1R antag-2 53.0
N/C(=N\OC(=O)c1cccc2ccccc12)c1cccnc1	OX1R antag-2 53
CN1OC[C@@H]2CN(C(=S)Nc3cc(C(F)(F)F)cc(C(F)(F)F)c3)[C@H](c3ccccc3Br)C[C@@H]21	none (no result: OX1R antag-1, CHO parental Ca, OX1R antag-2)
CC(C)C(=O)Nc1ccc(NC(=O)c2cccnc2)cn1	none
O=C(OCN1C(=O)c2ccccc2C1=O)c1cc(S(=O)(=O)N2CCOCC2)ccc1F	none (no result: OX1R antag-1, CHO parental Ca, OX1R antag-2)
CCO[C@@H]1OC(C(=O)O)=C[C@H](c2cn(C(C)=O)c3ccccc23)[C@H]1CCCO	none
CN(C)S(=O)(=O)Oc1ccsc1C(=O)Nc1cccc(Cl)c1Cl	CHO parental Ca 46
COc1cc(/C=N/n2cnnc2)ccc1OCCOc1ccccc1	none
